Measured values reported in paper PMC7439261 (ACS Omega, 2020).
Values after ≈ are worked out from the molar mass of the structure shown.

How the values were obtained:
[1] = Sulforhodamine cytotoxicity assay, Jurkat; format: cell-based; conditions: human, Jurkat cells
Outline: (§1)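 Cells were grown in EMEM with 10% FBS, 2 mM L-glutamine, 20 mM HEPES and antibiotics at 37 °C, 5% CO2. Passages were 4–20 for HeLa, MCF7 and Jurkat, and 2–5 for fibroblasts. Seeding per well for 24 h: HeLa 5×10^3, MCF7 and fibroblast 10^4, Jurkat 5×10^4. Test compound (0–200 mg/L, in DMSO) was added for 48 h. Cells were fixed with cold TCA, stained with 0.2% SRB, solubilised in 10 mM Tris and read at 492 nm. Camptothecin was the positive control. Triplicates, three independent experiments.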

H. pylori OX.83 = experiment: Broth dilution bioassay MIC/MBC, OX.83; format: cell-based, Helicobacter pylori; conditions: Helicobacter pylori; for MIC: OX.83, 48 h, H. pylori OX.83, broth dilution, 48 h; for MBC: OX.83, 72 h
[2] = test system: H. pylori ATCC 43504 biofilm formation; experiment: Biofilm formation inhibitory assay; format: cell-based, Helicobacter pylori; conditions: 48 h
H. pylori OX.67 = experiment: Broth dilution bioassay MIC/MBC, OX.67; format: cell-based, Helicobacter pylori; conditions: Helicobacter pylori; for MIC: OX.67, 48 h, H. pylori OX.67, broth dilution, 48 h; for MBC: OX.67, 72 h
[3] = test system: test strains of H. pylori; experiment: Broth dilution bioassay MIC/MBC, text summary over test strains; format: cell-based; conditions: Helicobacter pylori, ATCC51932
[4] = target: H. pylori ATCC 43504 urease (Helicobacter pylori, UniProt P69996); experiment: Urease inhibition, salicylate-hypochlorite method; format: biochemical; conditions: for slope ± SE: slope of dose-response curve of percentage of urease inhibition
Sequence of H. pylori ATCC 43504 urease (P69996 whole entry): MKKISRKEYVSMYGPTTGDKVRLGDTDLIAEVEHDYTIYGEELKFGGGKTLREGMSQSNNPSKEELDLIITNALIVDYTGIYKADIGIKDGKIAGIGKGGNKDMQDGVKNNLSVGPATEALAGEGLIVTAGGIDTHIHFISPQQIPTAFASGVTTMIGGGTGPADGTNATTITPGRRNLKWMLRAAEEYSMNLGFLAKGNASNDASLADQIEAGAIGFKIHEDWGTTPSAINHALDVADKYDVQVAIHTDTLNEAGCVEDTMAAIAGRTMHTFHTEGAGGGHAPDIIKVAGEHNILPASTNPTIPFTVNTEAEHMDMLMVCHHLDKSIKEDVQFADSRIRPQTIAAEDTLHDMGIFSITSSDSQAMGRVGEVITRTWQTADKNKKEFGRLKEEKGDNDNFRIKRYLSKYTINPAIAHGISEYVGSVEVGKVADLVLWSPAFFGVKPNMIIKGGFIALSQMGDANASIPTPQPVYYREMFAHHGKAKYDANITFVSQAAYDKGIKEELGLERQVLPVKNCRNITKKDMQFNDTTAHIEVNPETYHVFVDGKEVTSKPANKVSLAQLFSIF
Sequence of H. pylori ATCC 43504 urease (P14916 whole entry partner): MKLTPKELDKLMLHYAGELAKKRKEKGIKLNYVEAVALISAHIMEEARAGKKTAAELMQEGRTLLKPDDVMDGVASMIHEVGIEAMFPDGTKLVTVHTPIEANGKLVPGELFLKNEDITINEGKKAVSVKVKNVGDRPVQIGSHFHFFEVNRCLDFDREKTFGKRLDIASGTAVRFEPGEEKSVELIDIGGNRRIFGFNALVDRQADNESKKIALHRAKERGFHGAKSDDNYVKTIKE
Outline: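 Crude H. pylori ATCC 43504 urease, 0.25 μg (0.04 U), in EDTA–sodium phosphate buffer pH 7.3, was preincubated with test compound at 37 °C for 90 min at 50 rpm. Urea solution (10 mM, as added) was then incubated for 30 min. Ammonia was measured by the salicylate–nitroprusside/alkaline hypochlorite method at 625 nm. Thiourea was the reference inhibitor. IC50 is molar. Triplicates, three independent experiments.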

H. pylori ATCC 51932 = experiment: Broth dilution bioassay MIC/MBC, ATCC 51932; format: cell-based; conditions: Helicobacter pylori; for MIC: ATCC51932, 48 h; for MBC: ATCC51932, 72 h
H. pylori ATCC 43504 [5] = experiment: Broth dilution bioassay MIC/MBC, ATCC 43504; format: cell-based; conditions: Helicobacter pylori; for MIC: ATCC43504, 48 h; for MBC: ATCC43504, 72 h
[6] = Sulforhodamine cytotoxicity assay, MCF7; format: cell-based; conditions: human, MCF7 cells
Outline: as §1

H. pylori OX.64 = experiment: Broth dilution bioassay MIC/MBC, OX.64; format: cell-based, Helicobacter pylori; conditions: Helicobacter pylori; for MIC: OX.64, 48 h, H. pylori OX.64, broth dilution, 48 h; for MBC: OX.64, 72 h
H. pylori ATCC 43504 [7] = experiment: Effect on morphology; format: cell-based, Helicobacter pylori
[8] = Sulforhodamine cytotoxicity assay, fibroblast; format: cell-based; conditions: human, fibroblast cells derived from human foreskins
Outline: as §1

[9] = Sulforhodamine cytotoxicity assay, text summary over four cell lines; format: cell-based; conditions: human
Outline: as §1

H. pylori ATCC 43504 [10] = experiment: Time-killing assay; format: cell-based, Helicobacter pylori
Outline: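 H. pylori ATCC 43504 in 10% NBS-supplemented Brucella broth in 96-well plates, by broth microdilution. Inoculum suspension 5×10^6 CFU/mL; DMSO final ≤2.5%. Test compound was used at concentrations from MIC to MBC, alongside an untreated control. Viability was counted by plate colony count at 0, 6, 12, 18, 24, 36 and 48 h.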

H. pylori OX.22 = experiment: Broth dilution bioassay MIC/MBC, OX.22; format: cell-based; conditions: Helicobacter pylori; for MIC: OX.22, 48 h; for MBC: OX.22, 72 h
H. pylori OX.63 = experiment: Broth dilution bioassay MIC/MBC, OX.63; format: cell-based, Helicobacter pylori; conditions: Helicobacter pylori; for MIC: OX.63, 48 h, H. pylori OX.63, broth dilution, 48 h; for MBC: OX.63, 72 h
[11] = Sulforhodamine cytotoxicity assay, HeLa; format: cell-based; conditions: human, HeLa cells
Outline: as §1

Compound	CC50 at 48 h [1] [µg/mL]	MIC (H. pylori OX.83) [µg/mL]	MBC (H. pylori OX.83) [µg/mL]	MIC (H. pylori OX.67) [µg/mL]	MBC (H. pylori OX.67) [µg/mL]	MIC [3] [µg/mL]	IC50 [4] [µM]	slope ± SE [4]	MIC (H. pylori ATCC 51932) [µg/mL]	MBC (H. pylori ATCC 51932) [µg/mL]	MIC (H. pylori ATCC 43504 [5]) [µg/mL]	MBC (H. pylori ATCC 43504 [5]) [µg/mL]	CC50 at 48 h [6] [µg/mL]	MIC (H. pylori OX.64) [µg/mL]	MBC (H. pylori OX.64) [µg/mL]	conversion to the coccoid form (H. pylori ATCC 43504 [7]; 500 mg/L)	conversion to the coccoid form (H. pylori ATCC 43504 [7]; 1000 mg/L) [%]	CC50 at 48 h [8] [µg/mL]	CC50 at 48 h [9] [µg/mL]	MIC (H. pylori OX.22) [µg/mL]	also measured
O=C1C[C@@H](c2ccc(O)cc2)Oc2cc(O)cc(O)c21 [NRG, naringenin]	46.6 (≈ 171 µM)	100 (≈ 367 µM)	1000 (≈ 3670 µM)	100 (≈ 367 µM)	1000 (≈ 3670 µM)	100 (≈ 367 µM)	575	1.38 ± 0.045	100 (≈ 367 µM)	1000 (≈ 3670 µM)	100 (≈ 367 µM)	1000 (≈ 3670 µM)	93.7 (≈ 344 µM)	100 (≈ 367 µM)	1000 (≈ 3670 µM)	16.5%	95	133 (≈ 490 µM)	46.6 to 133 (≈ 171 to 490 µM)	100 (≈ 367 µM)	reduction of biofilm formation ([2]; 1/2 × MIC (NRG 50 mg/L, MCT 75 mg/L)): 85.9%; reduction of biofilm formation ([2]; 1/4 × MIC (NRG 25 mg/L)): 52.7%; reduction of viability (H. pylori ATCC 43504 [10]; at the MIC, 48 h): ~1 log10; reduction of viability (H. pylori ATCC 43504 [10]; five times the MIC, 24 h): ~2.5 log10; reduction of viability (H. pylori ATCC 43504 [10]; five times the MIC, 36 h): ~4 log10; MBC (H. pylori OX.22): 1000 µg/mL (≈ 3670 µM); MIC (H. pylori OX.63): 100 µg/mL (≈ 367 µM); MBC (H. pylori OX.63): 1000 µg/mL (≈ 3670 µM); CC50 at 48 h [11]: 65.2 µg/mL (≈ 239 µM)
O=C(O)c1ccc(O)c(O)c1 [PCA, protocatechuic acid]	> 200	250 (≈ 1620 µM)	1500 (≈ 9730 µM)	250 (≈ 1620 µM)	1500 (≈ 9730 µM)	250 (≈ 1620 µM)	486	2.00 ± 0.075	250 (≈ 1620 µM)	1500 (≈ 9730 µM)	250 (≈ 1620 µM)	1500 (≈ 9730 µM)	> 200	250 (≈ 1620 µM)	1500 (≈ 9730 µM)	not significantly different from that in the control group	12	> 200	> 200	250 (≈ 1620 µM)	antibiofilm activity ([2]; at test concentrations (sub-MICs)): did not show antibiofilm activity; reduction of viability (H. pylori ATCC 43504 [10]; at the MIC, 36 h): ~2 log10; reduction of viability (H. pylori ATCC 43504 [10]; four times the MIC, 48 h): ~6 log10; MBC (H. pylori OX.22): 1500 µg/mL (≈ 9730 µM); MIC (H. pylori OX.63): 250 µg/mL (≈ 1620 µM); MBC (H. pylori OX.63): 1500 µg/mL (≈ 9730 µM); CC50 at 48 h [11]: > 200 µg/mL
